Compound activity (PubChem BioAssay)
Rows were chosen to be rich in hits. Some 9.6% of all compounds tested hit in one or more screens of this group.
L major viab = Leishmania major promastigote growth inhibition; Leishmania major promastigotes, resazurin fluorescence viability; inhibition, % at 10 µM; 9% of 200,000 active; AID 1063; in the data active = inhibition above about 50%;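 also: promastigotes grown with compound for 44 hours at 28 °C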
bCat KO growth = beta-catenin-lacking colon tumor cell growth suppression. viability, % at 10 µM. 1.5% of 140,000 active. HCT116 beta-catenin knockout viability, CellTiter-Glo, 60 h; active compounds read low;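 active = viability at or under a set limit, the compound median less 4 SD, cut at about 6% in these data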;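 also: 0% = Hyamine 1622 control at 20 µM and 100% = untreated cell control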
PTEN del growth = PTEN-deleted cell growth suppression; HCT116 PTEN-null viability, CellTiter-Glo, 60 h; active compounds read low; viability, % at 10 µM; 1.2% of 140,000 active; AID 827;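 active = viability at or below a set limit, 4 SD under the median of all tested compounds, cut at about 3.7% in these data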;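 also: PTEN knockout HCT116 line with beta catenin targeted HCT116 as companion control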
PMI activator = increases human mannose-6-phosphate isomerase activity; P34949; purified human PMI, coupled resazurin fluorescence, 20 min; active compounds read high; 1 = vehicle control, 0 substrate-free wells; activation factor at 20 µM; 0.005% of 190,000 active; AID 1214;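 active = activation factor of 2 or more at 20 µM, relative to plate controls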
Target sequence (P34949 whole entry, looked up): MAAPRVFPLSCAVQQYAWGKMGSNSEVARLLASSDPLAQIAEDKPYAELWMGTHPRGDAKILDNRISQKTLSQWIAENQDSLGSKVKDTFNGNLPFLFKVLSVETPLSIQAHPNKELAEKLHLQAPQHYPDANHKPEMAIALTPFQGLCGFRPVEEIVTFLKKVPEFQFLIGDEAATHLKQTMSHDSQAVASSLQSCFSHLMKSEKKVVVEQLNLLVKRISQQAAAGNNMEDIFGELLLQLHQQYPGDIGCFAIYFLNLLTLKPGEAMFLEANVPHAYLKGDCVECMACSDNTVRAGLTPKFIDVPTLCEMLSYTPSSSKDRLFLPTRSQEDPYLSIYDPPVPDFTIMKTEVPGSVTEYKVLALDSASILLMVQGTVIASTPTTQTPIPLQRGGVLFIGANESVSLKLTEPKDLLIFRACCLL
PMI act satM6P = increases human PMI activity with near-saturating mannose 6-phosphate; P34949; coupled PMI enzyme assay, resazurin fluorescence, 20 min; active compounds read high; 1 = untreated enzyme, 0 = substrate-free blank; activation factor at 20 µM; 0.34% of 190,000 active;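 active = activation factor of 2 or more at 20 µM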
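assay system = human phosphomannose isomerase with PGI, G6PDH, diaphorase coupling enzymes | quantity = 15 ng/mL PMI | incubation = enzyme reaction with compound 20 min at room temperature | medium = HEPES pH 7.4 buffer with MgCl2 and Tween-20 | compound dosing = one concentration, 20 µM, in 1% DMSO | measured by = Diaphorase-driven resazurin-to-resorufin fluorescence, excitation 544, emission 590 nm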
Starred values were filed as active, the others as inactive.

Results for Cc1cc2nc(-c3ccc(SCC(=O)Nc4ccc5c(c4)OCCO5)nc3)[nH]c2cc1C ?
L major viab: 29.1; bCat KO growth: 91.0; PTEN del growth: 93.2; PMI activator: 1; PMI act satM6P: 1.2

Results for Cc1nc(N2CCC(C)CC2)c2nnn(Cc3ccccc3)c2n1 ?
L major viab: 1.1; bCat KO growth: 74.3; PTEN del growth: 78.9; PMI activator: 1.1; PMI act satM6P: 1.1

Results for Cc1ccc(CN2CCN(/N=C/c3ccc(C)s3)CC2)cc1 ?
L major viab: 67.7*; bCat KO growth: 95.3; PTEN del growth: 96.6; PMI activator: 0.9; PMI act satM6P: 0.9

What do the screens show for `O=C1CCN(C(=O)Nc2ccccc2Cl)N1`?
L major viab: -3.9; bCat KO growth: 101.2; PTEN del growth: 100.3; PMI activator: 1.4; PMI act satM6P: 2.2*

How did CCCN(CCC)S(=O)(=O)c1ccc(C(=O)N2CCCc3ccccc32)cc1 do in these assays?
L major viab: 63.5*; bCat KO growth: 77.3; PTEN del growth: 82.4; PMI activator: 1; PMI act satM6P: 1

How did O=C(/C=C/c1cccnc1)c1ccc(NC(=O)c2cccc(Br)c2)cc1 do in these assays?
L major viab: 99.1*; bCat KO growth: 5.7*; PTEN del growth: 3.6*; PMI activator: 0.9; PMI act satM6P: 0.9

Results for O=C(O)CCCNc1ccc([N+](=O)[O-])c(NCCCC(=O)O)n1 ?
L major viab: -4.7; PMI activator: 1; PMI act satM6P: 0.7

How did CCOC(=O)c1c(C)n(CCO)c2ccc(O)cc12 do in these assays?
L major viab: 0.0; bCat KO growth: 88.0; PTEN del growth: 88.4; PMI activator: 0.9; PMI act satM6P: 0.9

How did CCN(CC)c1ccc2cc(C(=O)Nc3ccc(-n4cnnn4)c(OC)c3)c(=O)oc2c1 do in these assays?
PMI activator: 1; PMI act satM6P: 1

How did Cc1onc(-c2c(Cl)cccc2Cl)c1C(=O)N/N=C(\N)COc1ccc(Cl)cc1 do in these assays?
L major viab: 97.0*; bCat KO growth: 5.9*; PTEN del growth: 9.1; PMI activator: 0.9; PMI act satM6P: 0.9

How did O=C(c1ccc(S(=O)(=O)c2ccccc2Cl)c([N+](=O)[O-])c1)N1CCN(Cc2ccccc2)CC1 do in these assays?
L major viab: 76.3*; bCat KO growth: 4.9*; PTEN del growth: 9.2; PMI activator: 1; PMI act satM6P: 1

What do the screens show for `O=S(=O)(CC(CN1CCCC1)N1CCCC1)c1ccc2ccccc2c1` (stereo unspecified)?
L major viab: 100.5*; bCat KO growth: 1.9*; PTEN del growth: 2.1*; PMI activator: 0.9; PMI act satM6P: 0.9

How did Cc1cc(=O)n2nc(-c3ccc(C(F)(F)F)cc3)sc2n1 do in these assays?
L major viab: -0.2; bCat KO growth: 92.6; PTEN del growth: 96.0; PMI activator: 1.1; PMI act satM6P: 1.1

Results for COc1cc(CC(=O)Nc2ccccc2N2CCOCC2)cc(OC)c1OC ?
L major viab: -4.5; PMI activator: 1.1; PMI act satM6P: 1

How did COc1ccc(C2NC(=O)N(C)C3=C2C(=O)CC(C)(C)C3)cc1OC (stereo unspecified) do in these assays?
L major viab: -2.6; bCat KO growth: 100.8; PTEN del growth: 90.2; PMI activator: 1; PMI act satM6P: 1

What do the screens show for `O=C(/C=C/c1ccc(Cl)cc1)N(Cc1ccccc1)C1CCS(=O)(=O)C1` (stereo unspecified)?
L major viab: 3.2; bCat KO growth: 87.3; PTEN del growth: 86.7; PMI activator: 1; PMI act satM6P: 1

What do the screens show for `C=CCn1c(C(C)NC(=O)c2cccc(C)c2)n[nH]c1=S` (stereo unspecified)?
L major viab: -2.9; PMI activator: 1; PMI act satM6P: 1

What do the screens show for `COc1ccc(/C=C/C(=O)NC2CCCCCC2)cc1S(=O)(=O)N1CCOCC1`?
L major viab: 97.9*; bCat KO growth: 77.0; PTEN del growth: 81.5; PMI activator: 1; PMI act satM6P: 1

How did CCC(C)NCCOCCOc1ccc(Br)cc1 (stereo unspecified) do in these assays?
L major viab: 89.3*; PMI activator: 1.1; PMI act satM6P: 1.1

Results for COc1ccc2cc(CN(CCc3ccccc3)Cc3nnnn3CC3CCCO3)c(=O)[nH]c2c1 (stereo unspecified) ?
L major viab: 99.6*; bCat KO growth: 80.0; PTEN del growth: 77.9; PMI activator: 1; PMI act satM6P: 1.1

What do the screens show for `C=CCN1C(=Nc2cccnc2)SCC1(O)c1ccc(C)cc1` (stereo unspecified)?
L major viab: 61.1*; bCat KO growth: 19.7; PTEN del growth: 26.9; PMI activator: 0.9; PMI act satM6P: 0.9

How did Cc1cc(NC(=O)CN2C(=O)NC3(CCCCC3)C2=O)no1 do in these assays?
L major viab: -4.5; bCat KO growth: 85.3; PTEN del growth: 96.7; PMI activator: 1; PMI act satM6P: 0.9

Results for c1ccc(CCn2nnnc2CN2CCCc3ccccc32)cc1 ?
L major viab: -1.2; bCat KO growth: 87.6; PTEN del growth: 84.8; PMI activator: 1; PMI act satM6P: 2.1*

How did Cc1scc(C(=O)N/N=C/c2ccc(OCC(C)C)cc2)c1C do in these assays?
L major viab: 87.7*; bCat KO growth: 61.5; PTEN del growth: 75.8; PMI activator: 0.9; PMI act satM6P: 1

Results for CC(SCc1ccccc1)C(=O)N/N=C/c1ccc2c(c1)OCO2 (stereo unspecified) ?
L major viab: 75.2*; bCat KO growth: 92.3; PTEN del growth: 101.5; PMI activator: 0.9; PMI act satM6P: 1

What do the screens show for `O=C(Nc1cccc(-c2cnc3ccccc3n2)c1)c1cccc(NC(=O)c2ccco2)c1`?
L major viab: 69.0*; bCat KO growth: 75.2; PTEN del growth: 70.9; PMI activator: 0.9; PMI act satM6P: 1

How did CC(C)CCNC(=O)NC(=O)COC(=O)/C=C/c1cnc2ccccc2n1 do in these assays?
L major viab: -4.8; bCat KO growth: 80.9; PTEN del growth: 86.6; PMI activator: 1; PMI act satM6P: 1.1

Results for CCN(CC)CCNC(=O)Cc1nn(Cc2ccccc2)c(=O)c2ccccc12 ?
L major viab: 0.3; PMI activator: 0.9; PMI act satM6P: 0.9

What do the screens show for `COc1ccccc1-n1c(SCC(=O)Nc2ccc3c(c2)OCO3)nc2c(c1=O)SCC2`?
L major viab: 89.1*; bCat KO growth: 96.2; PTEN del growth: 94.7; PMI activator: 0.9; PMI act satM6P: 0.9

Results for O=C(c1cc2ccccc2oc1=O)N(c1ccc(Cl)cc1)C1C=CS(=O)(=O)C1 (stereo unspecified) ?
L major viab: 61.1*; bCat KO growth: 74.7; PTEN del growth: 70.3; PMI activator: 0.9; PMI act satM6P: 0.9

Results for Cc1cc([N+](=O)[O-])nn1CCC(=O)NC1CCCCCC1 ?
L major viab: -0.8; bCat KO growth: 94.2; PTEN del growth: 96.8; PMI activator: 1.1; PMI act satM6P: 1.1

Results for COc1ccc(N2C(=O)/C(=C/c3ccc([N+](=O)[O-])cc3)N=C2C)cc1 ?
L major viab: 11.8; PMI activator: 1; PMI act satM6P: 1

Results for Cc1ccc2c(c1)S/C(=C/c1ccc[n+](CCO)c1)N2C ?
L major viab: 81.6*; PMI activator: 0.9; PMI act satM6P: 0.9
